From the EternaBench riboswitch data

Tested on: MS2 coat protein
Assay: apparent Kd, MS2 coat protein; higher = weaker binding; RNA-MaP array; FMN 200 µM where present
Outline: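 Designs were transcribed by stalled E. coli RNA polymerase on Illumina sequencing-chip clusters. They were titrated with SNAP-549-labelled MS2 coat protein from 0.7 or 1.5 nM, doubling to 3 µM, without and then with constant ligand. Buffer: 100 mM Tris-HCl pH 7.5, 80 mM KCl, 4 mM MgCl2, BSA, DTT, yeast tRNA, Tween-20. Green signal was normalised to red-channel RNA signal and control-cluster median Fmax. Apparent Kd is the median of filtered per-cluster binding-curve fits.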

[1] = designed as: ON switch for flavin mononucleotide, no ligand
[2] = ligand present: flavin mononucleotide, designed as: ON switch for flavin mononucleotide
[3] = designed as: OFF switch for flavin mononucleotide, no ligand
[4] = ligand present: flavin mononucleotide, designed as: OFF switch for flavin mononucleotide

Sequence	apparent Kd [1] [nM]	apparent Kd [2] [nM]	apparent Kd [3] [nM]	apparent Kd [4] [nM]
GUAGCUAUCGGAGGAUAUUCAUACCGGAAACGGACAUGAGGAUCACCCAUGUCGCGAAAGCGUUGGGAGAAGGCCGAUAGCUAC	237	21.4		
GUAGCUAUCGGAGGAUAUUCAUACCGGAAACGGACAUGAGGAUCACCCAUGUGGCGAAAGCCAUGGGAGAAGGCCGAUAGCUAC	606	131		
GUAGCUAUCGGAGGAUAUUCAUACUGGAAACGGACAUGAGGAUCACCCAUGUGGCGAAAGCCUUGGGAGAAGGCUGAUAGCUAC	139	7.72		
GUAGGCGACCAGAAGGGUGACAUGAGGAUCACCCAUGUAGAUGUGUUCCCGCUUGGGAGCCGUCCACAGGAUAUGGUUGCUUAG	66.5	42.5		
GUAGGGAUUACAUGAGGAUCACCCAUGUCAGAACGGGUAAUCAGAAGGUAUUAUUAGGGAGAGGGUAAGGAUAUGAUUUUUUAU	433	344		
GUAGGGUCAGGAUAUACUGGCUGAGGGAUGUAUUGUAGUUGGUAGAAGGGACAUGAGGAUCACCCAUGUAAGUA			35.4	34
GUAGUGUAGUGAGGAUAUACGAGAUCGAUAGAUCGGCGAUCCAAUAAUACAUGAGGAUCACCCAUGUAGAAGGCACUUCACUAC			7.26	98.8
GUAUCUUACCGAGGAUAUUUACGAUUAGUGUAGACAUGAGGAUCACCCAUGUGGCGUUAGUCACGGGAGAAGGCGGUUUGAUAC	92.2	20.5		
GUAUUUAUAUAAGGAUAUAAGUCUAGGACAUGAGGAUCACCCAUGUGUGUCUUAGAAGGUAUAUGGGUAAUACUGUUACAGUAA	226	112		
GUAUUUGAAGUAAGGAUAUGCCUCUGGAAACGGAGGUAGAAGGUACAUGAGGAUCACCCAUGUUUCUCUCUUGG			16.9	27.3
GUAUUUUUACAGAAGGUGUAUUACAUGAGGAUCACCCAUGUUUUAUGGAAUAAAGAUUUUAUUUACAAGGAUAUGUACUAUUUU	31.7	20.6		
GUCAGCUCGUCAGGAUAUACAUGAUAGAUCGAUUAAUUAAUUAAUUUAACAUGAGGAUCACCCAUGUAGAAGGGACGAGCUGAC			80.1	71.9
GUCAGCUCGUCAGGAUAUACGUCACUGCGUCAGCAGUGUGGUAAGAUCACAUGAGGAUCACCCAUGUAGAAGGGACGAGCUGAU			14.1	291
GUCAGCUCGUGAGGAUAUACAACACUGCUUCGGCAGUGUAAUAAGAUCACAUGAGGAUCACCCAUGUAGAAGGCACGAGCUGAU			12	250
GUCAGCUCGUGAGGAUAUACAACACUGCUUCGGCAGUGUAUUAAGAUCACAUGAGGAUCACCCAUGUAGAAGGCACGAGCUGUU			13.8	305
GUCAGCUCGUGAGGAUAUACAACACUGCUUCGGCAGUGUAUUAAGAUCACAUGAGGAUCACCCAUGUAGAAGGCACGAGCUUAU			13.5	233
GUCAGCUCGUGAGGAUAUACAACACUGCUUCGGUAGUGUAUUAAGAUCACAUGAGGAUCACCCAUGUAGAAGGCACGAGCUGAU			15.1	268
GUCAGCUCGUGAGGAUAUACAACAGUGCUUCGGCAGUGUAUUAAGAUCACAUGAGGAUCACCCAUGUAGAAGGCACGAGCUGAU			13.1	207
GUCAGCUCGUGAGGAUAUACAUGAUAGAUCGAUUAAUUAAUUAAUUUAACAUGAGGAUCACCCAUGUAGAAGGUACGAGCUGAU			61.6	45.2
GUCAGCUCGUGAGGAUAUACAUGUGCUGGAAACAGCAUUAUAUUUUUCACAUGAGGAUCACCCAUGUAGAAGGCACGAGCUGAU			16.3	27
GUCAGCUCGUGAGGAUAUACAUGUGCUGGAGACAGCACUAAAGAUUUCACAUGAGGAUCACCCAUGUAGAAGGCACGAGCUGAU			16.4	37.4
GUCAGCUCGUGAGGAUAUACAUGUGCUGGAGACAGCAUUAAAUAAUUCACAUGAGGAUCACCCAUGUAGAAGGCACGAGCUGAU			17.8	38.8
GUCAGCUCGUGAGGAUAUACAUGUGCUGGAUACAGCAUUAUAUUUUUCACAUGAGGAUCACCCAUGUAGAAGGCACGAGCUGAU			16.6	29.9
GUCAUACAUGAGGAUCACCCAUGUAAGGAUAUGCUAGCGGUCGGAAGAAUGACUGCUAGCAGAAGGUACAUGAU			64.1	121
GUCCUACAUGAGGAUCACCCAUGUGAGGAUAUGUGGUUAGCUGCUAGGUAGUUAGUAUGCAGAAGGUACGUGAA			14.8	15.5
GUCGAAGCCGUACUGGUCGACGGUCAGGAUAUACAUGAGGAUCACCCAUGUGCUAUUGAUACUAUGUAGAAGGGACCCACCGCA			13.3	19
GUCGGAAACGACAAAAGUAGCAUAGGAGAAGGCAUGUCAUAAGACAUGAGGAUCACCCAUGUGCAUGAGGAUAUCCUAUGCUAC	5.53	4.98		
GUCGGAAACGACAAAAGUAUGGAUCCAGAAGGCAUGAAACAUGAGGAUCACCCAUGUCUAAGACAUGAGGAUAUGGAUCCAUAC	7.11	3.78		

Sequence	apparent Kd [1] [nM]	apparent Kd [2] [nM]	apparent Kd [3] [nM]	apparent Kd [4] [nM]
GUCGUGUGAGGAUAUCGAUUAUGGAAGUCUAGAUCCAUACGCGAGAAGGCACAUGAGGAUCACCCAUGUAAUGG			337	96.1
GUCGUGUGAGGAUAUCUGAUGUCUAACUUCGGUUAGACAUCAGAGAAGGCACAUGAGGAUCACCCAUGUCCGAC			195	298
GUCGUGUGAGGAUAUGCACGAGUGACAGGGAGGCUGUCACAGCAGAAGGUACAUGAGGAUCACCCAUGUGAAAU			29.1	24.2
GUCUCGAUGUAGAAGGCCGCGUCCGGCUCACGCGGAGGAUAUACAUGAGGAUCACCCAUGUGUCUGUGGCUAAUAUGGUACGGA			41.8	234
GUCUGGUUAGGAUAUACAGUGUCCACGAGUUAGUUGCCCUAACAUGAGGAUCACCCAUGUAGAAGGAGCGAGAA			22.2	22.6
GUCUUUAAGGUAGGAUAUAGUAUGAUGGUUUAAUUAGAAGGAUCUCACAUGAGGAUCACCCAUGUAAUAGGAUUACCCAUGUAU			60.9	43.4
GUGAAACAUGAGGAUCACCCAUGUCAGGAUAUGAUACUAUGUACUUCGGUACAUAGUAUCAGAAGGGACAGUGA			77.9	101
GUGAACAUGAGGAUCACCCAUGUAGCUCACUGCCAGUGGCUACAGGAUAUAGCACCUCGAGAGUGCUAGAAGGGUGGCCUAGAA	106	33.9		
GUGAAGAUAGCAGGAUAUCUAUUUCCUACAUGAGGAUCACCCAUGUAGGUGAUCAGCCGAGUAAAGGAGAAGGGCUAUCUUUAC	22.8	9.29		
GUGAAGAUAGCAGGAUAUUUAUUUCCUACAUGAGGAUCACCCAUGUAGGUGAUCAGCCGAGUAAAGGAGAAGGGCUAUCUUUAC	30.9	21.3		
GUGAAGAUAUCAGGAUAUCUAUUUCCUACAUGAGGAUCACCCAUGUAGGUGAUCAGCCGAGUAAAGGAGAAGGGAUAUCUUUAC	23.6	10.1		
GUGAAGUAAGGAUAUACAUGAGGAUCACCCAUGUGGAGGAAGGUGAUGGGAGUAGGUAGUAGAAGGUACGAGGA			140	128
GUGACGAUGUAAGGAUAUGCAGUGGAUAACACUGCAGAAGGUACAUGAGGAUCACCCAUGUAACUCUAAUAAUAAUAACGUCAC			12.1	17
GUGCACAUUCGAGGAUAUCGGAGAGAGAUCCUUCGAGAAGGCGAUUCAUGCUGUAUUAUUCUGGACAUGAGGAUCACCCAUGUG	230	101		
GUGCAUACGUGAGGAUAUGUAUUAGAUAGUGGUACAGAAGGCAUGUCUGAUGACAUGAGGAUCACCCAUGUUGGCACAAUGCGC	51.5	30.2		
GUGCCUUGGGAGAAGGCCCAAUGCAAAGCAUAGGGAGGAUAUCCAUAUAAUAAAUAAACAUGAGGAUCACCCAUGUGGCACAAA	19.4	12		
GUGGCACAUGAGGAUCACCCAUGUCAGGAUAUCGCGUGGUUUUUUGCGGCCGCGCGCGCGAGAAGGGACGUCUU			39.2	38.1
GUGGUAUUCGUAGGAUAUCCGUCGCCACCGUGUGGAGAAGGACGAACAUGAGGAUCACCCAUGUAUCAUGGUGUGGACGUUGUC			80.2	88.4
GUGGUCAGACAUGAGGAUCACCCAUGUGGAAUAAAUAACACACAGGAUAUCGAAUAUAAAAUAUACGAGAAGGGUGGAUUGGUG	388	209		
GUGGUCAGACAUGAGGAUCACCCAUGUGGAAUAAAUAACAGACAGGAUAUAUAAUAUAGGAUAUAGUAGAAGGGUCGAUUGGUG	81.9	85.8		
GUGGUCAGACAUGAGGAUCACCCAUGUGGAAUAAAUAACGGACAGGAUAUCGAAUAUAGGAUAUACGAGAAGGGUUGAUUGGUG	83.7	106		
GUGGUGGGUUGAGGAUAUUGGUUGUCGUUGUCCCACAUGAGGAUCACCCAUGUGGGUUGUGGUUUUGAGAAGGUUGGUUGCUGG	18.1	15.9		
GUGUACAGAGGAUAUACACGAGGAGUUACGAAAGUAACUUCACAUGAGGAUCACCCAUGUAGAAGGCUGUACAC			25.3	36.6
GUGUACAGAGGAUAUACUGGAGCAUGGAAACAUGCAACCUCACAUGAGGAUCACCCAUGUAGAAGGCUGUACAC			334	28.2
GUGUACAGAGGAUAUGCUGGAAUCUAGCGAAGCUAGGUUCCACAUGAGGAUCACCCAUGUAGAAGGCUGUACAC			23.3	14.2
GUGUACGGAGGAUAUAUGUGGUGAGCAUACGCUCAAGCUUCACAUGAGGAUCACCCAUGUAGAAGGCUGUGCAC			210	150
GUGUACGGAGGAUAUGCUGGAAUCUAGCGAAGCUAGGUUCCACAUGAGGAUCACCCAUGUAGAAGGUCGUACAC			39.3	16.1
